# Only some compounds are listed: those with a hit (about 2% of all), similar ones and a draw of the others.
# EBV LMP1 NFkB: Epstein-Barr LMP1 NF-kappaB reporter inhibition; LMP1-induced NF-kappaB luciferase reporter cells, luminescence; inhibition, % at 12.5 µM; 350,000 tested, 0.69% active; AID 504558; in the data active = inhibition above about 41%;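 also: 0% = neutral control wells and 100% = reference inhibitor control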
# HIF activator: HIF pathway transcriptional activation; U2OS HRE-luciferase reporter, luminescence; normalized: DMSO 0%, desferrioxamine 100%; 300,000 tested, 0.32% active; AID 1910; activation, % at 7.5 µM (by protocol);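 active = mean activation of at least 10% of the iron chelator positive control signal, with at least half of replicates also reaching 10%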
# NR2E3 ag-1: human photoreceptor-specific nuclear receptor agonism; inhibition of corepressor binding, % at 3.98 µM; AID 602229; 360,000 tested, 0.35% active; CHO-S Gal4-NCOR/VP16-NR2E3 two-hybrid, luciferase;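 active = inhibition above the mean of all tested compounds plus 3 SD, cut at about 70% in these data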;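 also: 0% = DMSO with NR2E3 transfected cells and 100% = cells lacking NR2E3 construct; higher means lower luciferase signal from less NR2E3 corepressor binding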
# Target sequence (Q9Y5X4 whole entry, looked up, the tested form may be a part): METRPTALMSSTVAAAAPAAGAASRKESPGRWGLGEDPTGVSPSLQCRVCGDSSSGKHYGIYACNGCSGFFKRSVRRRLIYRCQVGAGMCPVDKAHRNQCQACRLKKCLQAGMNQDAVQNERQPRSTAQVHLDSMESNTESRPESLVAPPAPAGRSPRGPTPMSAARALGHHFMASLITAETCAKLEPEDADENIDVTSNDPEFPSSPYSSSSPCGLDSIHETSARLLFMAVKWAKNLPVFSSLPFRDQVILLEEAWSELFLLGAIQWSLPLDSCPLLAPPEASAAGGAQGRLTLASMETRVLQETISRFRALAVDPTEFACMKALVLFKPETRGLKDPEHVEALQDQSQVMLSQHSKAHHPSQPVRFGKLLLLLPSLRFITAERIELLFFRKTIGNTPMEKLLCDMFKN
# NR2E3 ag-2: NR2E3 (human) agonism; AID 2300; inhibition of corepressor binding, % at 4.78 µM; GST-NR2E3/biotin-RetCOR TR-FRET, 1536-well; 320,000 tested, 0.12% active; Q9Y5X4;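 active = percent inhibition above the cutoff of mean plus 3 SD of all tested compounds, set per screening campaign, cut at about 20% in these data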;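 also: 0% = DMSO wells and 100% = biotin wells as full block of FRET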
#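 System: GST-tagged NR2E3 plus biotinylated RetCOR corepressor; Buffer or medium: pH 7.5 Tris-based buffer; Probe or stimulus: RetCOR corepressor, biotinylated, 7 nM; Doses: compound at 4.8 µM, single dose; Schedule: 5 h incubation at 4 °C; Technique: time-resolved FRET; Evaluation: percent inhibition of TR-FRET ratio; Replication: one well per compound, singlicate testing.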
# TROY NFkB inh: inhibitors of TROY-dependent NF-kB signaling; Q293 LMP1-TROYcd NF-kB luciferase reporter, 4 h; inhibition, % at 10 µM; 360,000 tested, 0.98% active; AID 1347056;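 active = compounds whose plate-normalised and pattern-corrected inhibition of the luciferase reporter signal at the single screening dose is 50% or more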
# NR2E3 ag conf: confirmation of human NR2E3 agonists; inhibition, % at 3.98 µM; shares compounds with NR2E3 ag-1; CHO-S mammalian two-hybrid NR2E3-NCOR, luciferase luminescence; AID 624378; 2,300 tested, 51% active;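 active = average inhibition above a cutoff equal to the mean inhibition of all tested compounds plus one SD, cut at about 70% in these data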;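 also: 0% = DMSO in NR2E3 cells and 100% = DMSO in cells lacking NR2E3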
# VP16 counter: reduces GAL4-VP16 reporter signal in NR2E3 counterscreen. shares compounds with NR2E3 ag-1. CHO-S GAL4-VP16 luciferase reporter, luminescence. inhibition, % at 3.98 µM. 2,300 tested, 29% active. AID 624379;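 active = mean inhibition above a cutoff equal to the average over all tested compounds plus one standard deviation, cut at about 70% in these data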;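 also: luciferase from a UAS reporter driven by GAL4-VP16 transactivation; 0% = DMSO with VP16-transfected cells and 100% = DMSO with cells lacking VP16; higher means less reporter light so more repression of VP16 activity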
# Starred values were filed as active, the others as inactive; / = no result given.
SMILES,EBV LMP1 NFkB,HIF activator,NR2E3 ag-1,NR2E3 ag-2,TROY NFkB inh,NR2E3 ag conf,VP16 counter
Cc1ccc(S(=O)(=O)N2[C@@H](c3ccc(Br)cc3)C(C(=O)O)=CC[C@H]2c2ccc(Cl)c(Cl)c2)cc1,-3,/,76*,/,62*,74*,42
O=C(O)Cn1cnc2c(OCc3ccccc3)ncnc21,-7,/,-21,/,2,/,/
CCCCCCN1C[C@@H](n2cc(C3CC3)nn2)[C@H](O)C[C@@H]1c1ccc(Cl)cc1,0,/,-45,/,-5,/,/
CCC(=NCc1ccco1)c1c(C(F)(F)F)[nH]n(-c2nc3ccccc3s2)c1=O,15,0,-101,-1,-29,/,/
CSc1ccc(S(=O)(=O)Nc2ccc3c(c2)OCCO3)cc1,0,0,38,2,15,/,/
Nc1nc(-c2ccco2)c(-c2ccco2)s1,-5,0,-26,0,9,/,/
Cc1cccc(OC(=O)NCCOC(=O)N(O)c2ccc(Cl)cc2)c1,-9,0,81*,3,25,83*,71*
Cc1cc(C(=O)Nc2cccc(C(=O)O)c2)c(C)o1,-6,1,-52,6,-37,/,/
O=C(CN1CCN(Cc2ccc(F)cc2)CC1)Nc1ccccc1F,2,-1,-10,-1,5,/,/
CCOc1ccccc1N(CC(=O)NC(C)(C)C)C(=O)CCC(=O)Nc1nccs1,6,0,14,2,-15,/,/
Cc1cc(C)c(S(=O)(=O)Nc2ccccc2C(=O)N2CCCC2)c(C)c1,0,0,0,2,17,/,/
Cc1ccc(S(=O)(=O)N2CCCCC2)cc1NCC(=O)Nc1ccc(Br)cc1F,-1,/,54,/,53*,81*,72*
COc1ccc(C(=O)N2CCN(c3ncnc4c(-c5ccccc5)nsc34)CC2)cc1,10,0,-2,/,6,/,/
Cc1ccn2c(Nc3ccccc3C)c(-c3ccccn3)nc2c1,26,12*,97*,1,-23,44,8
CCOc1ccc(C(=O)NC(=S)Nc2cccc(S(=O)(=O)NC3=NCCC3)c2)cc1,2,3,-48,-2,-26,/,/
COc1ccc(OC)c(NC(=O)COc2coc(CN3CCCc4ccccc43)cc2=O)c1,19,-1,-10,-4,-21,/,/
CC(/C=N/n1c(-c2cccnc2)n[nH]c1=S)=C\c1ccccc1,4,0,-15,1,19,/,/
CC1CCN(CCC(=O)NN)CC1,2,0,22,4,7,/,/
FC(F)(F)c1cnc(NNC(=S)Nc2ccc(Cl)cc2)c(Cl)c1,31,0,70*,1,59*,94*,77*
COc1ccc(S(=O)(=O)N/N=C\c2ccc3c(c2)OCO3)c(OC)c1,24,0,55,/,2,15,52
CC(CCN1C(Nc2ccccc2)=NC[C@@H]1C)c1ccccc1 (stereo partly drawn),-8,0,1,1,0,/,/
C/C(=N\NC(=S)Nc1cccc(C)c1)c1ccccc1,-16,-28,71*,-2,-27,-18,-78
COC(=O)Nc1sc2c(c1C(=O)NCc1ccco1)CCC2,2,0,-24,1,1,/,/
CC(O)(c1cccnc1)c1nc(-c2ccc(F)c(Cl)c2)cs1 (stereo not drawn),/,/,53,/,2,65,52
CCN(C(=O)CN1CCCC(C)C1)c1c(N)n(Cc2ccccc2)c(=O)[nH]c1=O (stereo not drawn),11,/,4,/,13,/,/
O=C(O)c1cccc(Cn2c(Cl)c(/C=N/Nc3ccccc3)sc2=O)c1,-11,-1,70,-5,-14,68,15
